Source: PubChem BioAssay
Activity calls are given as the source filed them.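 Rule for the calls, unless noted: active = a full or partial loss of lipid-probe fluorescence in the fish gall bladder, intestine or both, judged by eye; inactive = no fluorescence loss, or compound toxic to the fish.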

Legend:
[1] = inhibitors of TNFa-induced NFkB p65 translocation, primary screen, imaging, HUVEC, MLSMR starter and 10KST1 sets (AID 438;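 active = inhibition above 20% together with a positive visual image hit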;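 note: compound added about 3h40 before a 20 min TNFalpha stimulation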;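 for inhibition: signal is the nuclear over cytoplasmic p65 intensity ratio per well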); details: HUVEC TNFa-induced p65 nuclear translocation; cell count: measured here: nuclei count (cytotoxicity indicator), at 2.08 µM; inhibition: at 2 µM, stronger effect = higher value, 0% TNFa-plus-vehicle, 100% no-TNFa wells
[2] = endothelial E-selectin expression blockers – imaging, HUVEC, immunofluorescence, MLSMR starter and 10KST1 sets, primary screen (AID 487;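 active = visually confirmed hit in the image check and inhibition above 20%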;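 for inhibition: signal is fraction of cell area covered by stained E-selectin grains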;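 for nuclei count: 100% = median nuclei count of all wells on the same plate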); details: HUVEC TNFalpha-induced E-selectin immunofluorescence imaging, at 2 µM; inhibition: stronger effect = higher value; nuclei count: measured here: cell number, toxicity
[3] = Primary imaging screen for DUSP6 inhibitors that restore phospho-Erk in transfected HeLa cells, chemical complementation (AID 609;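 active = compounds giving at least 50% inhibition in the cell-based MKP-3 phosphatase rescue imaging test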;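 for inhibition: phospho-Erk level distribution per well compared with pooled transfected vehicle control wells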); details: HeLa MKP-3 transfected, phospho-Erk imaging KS statistic, at 10 µM, cells stimulated with TPA for 15 min
[4] = biological target: Dual specificity protein phosphatase 6 (Homo sapiens) (UniProt Q16828); assay: as above; details: HeLa MKP-3 transfected, phospho-Erk imaging KS statistic; at 10 µM; stronger effect = higher value; cells stimulated with TPA for 15 min
Dual specificity protein phosphatase 6 (Homo sapiens), sequence (Q16828 whole entry, looked up): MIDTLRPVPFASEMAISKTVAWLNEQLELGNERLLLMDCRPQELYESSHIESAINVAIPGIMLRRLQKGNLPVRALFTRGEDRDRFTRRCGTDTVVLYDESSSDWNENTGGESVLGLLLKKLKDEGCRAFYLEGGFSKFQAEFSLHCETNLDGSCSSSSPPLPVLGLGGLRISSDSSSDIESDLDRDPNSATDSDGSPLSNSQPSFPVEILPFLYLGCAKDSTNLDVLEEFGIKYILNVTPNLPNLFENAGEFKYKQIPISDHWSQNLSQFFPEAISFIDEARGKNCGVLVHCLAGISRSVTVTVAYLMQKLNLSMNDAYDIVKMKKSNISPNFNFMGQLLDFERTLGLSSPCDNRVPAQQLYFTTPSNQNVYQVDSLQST

[5] = biological target: Voltage-gated potassium channel subunit beta-2 (Rattus norvegicus) (UniProt P62483); assay: inhibitors of rat Kvbeta2 reductase activity – biochemical, NADPH fluorescence, primary screen (AID 622;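 active = fluorescence slope higher than the sample average by over 3 SD, cut at about -0.22 in these data, passing the limit was not always enough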;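 note: slope of raw intensity against log time taken from 70 to 1610 s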); details: recombinant KvBeta, 4-cyanobenzaldehyde reduction, at 10 µM, stronger effect = higher value
Voltage-gated potassium channel subunit beta-2 (Rattus norvegicus), sequence (P62483 whole entry, looked up): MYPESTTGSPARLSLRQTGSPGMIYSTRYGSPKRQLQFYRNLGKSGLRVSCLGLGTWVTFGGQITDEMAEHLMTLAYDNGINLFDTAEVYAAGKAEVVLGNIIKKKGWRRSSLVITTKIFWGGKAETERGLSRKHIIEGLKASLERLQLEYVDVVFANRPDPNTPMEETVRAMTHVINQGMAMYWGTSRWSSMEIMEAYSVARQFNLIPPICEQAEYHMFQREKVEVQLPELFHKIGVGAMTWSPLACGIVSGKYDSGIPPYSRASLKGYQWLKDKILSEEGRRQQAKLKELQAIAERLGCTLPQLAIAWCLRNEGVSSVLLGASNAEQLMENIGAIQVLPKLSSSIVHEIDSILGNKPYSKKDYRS

[6] = biological target: Voltage-gated potassium channel subunit beta-2 (Rattus norvegicus) (UniProt P62483); assay: enhancers of rat Kvbeta2 NADPH turnover – biochemical, NADPH fluorescence, primary screen (AID 623;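 active = NADPH fluorescence slope more negative than the mean of all samples by about 3 SD, 99.7% confidence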;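 note: fluorescence intensity change per second fitted from 20 to 320 s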); details: Recombinant KvBeta, NADPH fluorescence decrease slope, 10 min; at 10 µM; stronger effect = lower value
[7] = biological target: Alpha-2C adrenergic receptor (Homo sapiens) (UniProt P18825); assay: compounds altering alpha2C-coupled GIRK flux – cell-based, HEK293 alpha2C/GIRK1/2, thallium flux, primary screen (AID 624;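 active = fluorescence slope after compound addition differing from the mean of all screened samples at 99.7% confidence, in either direction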;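 note: slope of fluorescence ratio to pre-addition baseline per second over 15 to 24 s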); details: thallium flux BTC fluorescence, at 10 µM, actives lie on both sides
Alpha-2C adrenergic receptor (Homo sapiens), sequence (P18825 whole entry, looked up): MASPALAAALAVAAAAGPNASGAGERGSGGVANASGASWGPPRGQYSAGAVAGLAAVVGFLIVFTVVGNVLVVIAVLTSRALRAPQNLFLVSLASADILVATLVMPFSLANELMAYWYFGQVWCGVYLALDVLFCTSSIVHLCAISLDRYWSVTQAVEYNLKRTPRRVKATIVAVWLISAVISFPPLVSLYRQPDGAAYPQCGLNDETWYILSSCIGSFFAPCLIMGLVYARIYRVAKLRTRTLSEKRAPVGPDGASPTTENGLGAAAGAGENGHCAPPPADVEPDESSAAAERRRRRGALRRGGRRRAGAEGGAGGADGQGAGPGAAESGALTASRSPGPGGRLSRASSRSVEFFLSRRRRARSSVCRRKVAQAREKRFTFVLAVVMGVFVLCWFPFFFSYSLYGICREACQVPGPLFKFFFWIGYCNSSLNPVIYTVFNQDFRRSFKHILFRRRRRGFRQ

[8] = inhibitors of larval lipid processing in zebrafish, primary screen, whole organism, PED6 fluorescence, gall bladder and intestine (AID 686); details: Zebrafish larvae PED6 lipid processing, fluorescence scoring; screened at 20 µM (by protocol);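 note: larvae 5 to 7 days old with five fish per well; signal comes from phospholipase A2 cleavage of quenched PED6 carried via bile; overnight exposure to compound and PED6 before scoring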
Procedure, shortened: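 Test system – live zebrafish larvae aged 5-7 days, whole organism · Buffer or medium – E3 fish medium · Reagent – quenched phospholipase substrate PED6, 100 nM final, ingested by larvae · Doses – 20 µM single dose · Incubation – overnight compound and PED6 incubation · Technique – visual fluorescence microscopy scoring of gall bladder, gut · Read-out basis – visual per-well fluorescence inhibition score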

[9] = loss of swimming-algae plug formation – whole organism, Chlamydomonas reinhardtii, WT vs cilia-less mutant, absorbance, 96-well, primary screen (AID 463189;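 active = inhibition at or above 50% relative to wild type and mutant plate controls; inactive = inhibition below 50%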;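 note: 0% = wild type cc124 cells in DMSO and 100% = ciliumless bld1 mutant cells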); details: Chlamydomonas reinhardtii gravitaxis, OD600 absorbance, 2 days; at 10 µM; stronger effect = higher value
[10] = measured here: cell density z-score
[11] = measured here: nuclear c-Myc green intensity z-score
[12] = measured here: nuclear pErk red intensity z-score, stronger effect = higher value

Structure (SMILES)	cell count [1]	inhibition [1]	inhibition [2]	nuclei count [2]	z-score [3, 10]	z-score [3, 11]	z-score [3, 12]	inhibition [4]	fluorescence slope [5]	NADPH fluorescence slope [6]	slope [7]	outcome [8]	inhibition [9]
N#Cc1c(N)sc(=S)c2c1CCCCC2	560	-3.2% (inactive)	-130% (inactive)	180%	-0.472	-0.421	0.0305	-0.608% (inactive)	-0.339 (inactive)	2.8e-06 (inactive)	0.00229 (inactive)	inactive	6.84% (inactive)
Cc1ccc2[nH]c3c(N4CCN(Cc5ccccc5)CC4)ncnc3c2c1	328	-7.3% (inactive)	-11.9% (inactive)	148%	0.594	0.553	-0.309	10.5% (inactive)	-0.403 (inactive)	-0.000135 (inactive)	0.00442 (inactive)	inactive; toxic	38.4% (inactive)
N#CC12CCCCC1CC1CCCCC1(C#N)N2Cc1ccccn1 (stereo not drawn)	372	-4.4% (inactive)	-22.3% (inactive)	86.1%	0.309	0.731	-1.95	-3.98% (inactive)	-0.46 (inactive)	-0.000337 (inactive)	0.0048 (inactive)	inactive	-3.05% (inactive)
CCCCn1c(-c2ccc(Cl)cc2)nc2c(=O)n(C)c(=O)[nH]c21	453	-18.9% (inactive)	-400% (inactive)	197%	0.0253	-0.817	1.4	11% (inactive)	-0.398 (inactive)	-5.4e-06 (inactive)	0.00511 (inactive)	inactive	-2.64% (inactive)
N#CCCSCc1ccc(OCC(=O)O)cc1	547	-22.2% (inactive)	-141% (inactive)	138%	0.922	-1.08	0.0284	5.95% (inactive)	-0.488 (inactive)	-9.2e-05 (inactive)	0.00635 (inactive)	inactive	2.45% (inactive)
CCOC(=O)c1c(C(C#N)C#N)cc(C)nc1C	521	-5.3% (inactive)	-83.6% (inactive)	129%	0.584	-0.43	0.768	-2.07% (inactive)	-0.509 (inactive)	-8e-05 (inactive)	0.00491 (inactive)	inactive	9.41% (inactive)
OCCOCCNc1ncnc2c1cnn2-c1ccccc1	472	-2% (inactive)	-38.9% (inactive)	162%	-0.85	1.86	0.161	16.8% (inactive)	-0.374 (inactive)	-1.3e-05 (inactive)	0.00585 (inactive)	inactive	0.488% (inactive)
CNC(=O)c1cc2ccccc2o1	323	-23.3% (inactive)	-72.9% (inactive)	132%	-1.3	-0.443	-1.56	-5.26% (inactive)	-0.428 (inactive)	-4.2e-05 (inactive)	0.00621 (inactive)	inactive	32% (inactive)
C=C(Br)Cn1c(CCCC)nc2ccccc21	496	-6.3% (inactive)	-117% (inactive)	145%	0.895	-1.74	-1.25	3.56% (inactive)	-0.492 (inactive)	-0.000115 (inactive)	0.00483 (inactive)	inactive	35.5% (inactive)
COc1ccc2[nH]c(C)c(C(=O)CN3CC(C)OC(C)C3)c2c1 (stereo not drawn)	551	-0.3% (inactive)	-1% (inactive)	143%	-0.788	1.62	-0.00446	3.5% (inactive)	-0.194 (inactive)	2.2e-05 (inactive)	0.00534 (inactive)	inactive	7.59% (inactive)
COC(=O)c1ccc(Oc2nc3ccccc3n3c(C)nnc23)cc1	328	-6.8% (inactive)	-57.8% (inactive)	74%	0.524	1.04	-0.937	24.7% (inactive)	-0.434 (inactive)	-1.9e-05 (inactive)	0.00622 (inactive)	inactive	27% (inactive)
CCC1SC(N)=NC1=O (stereo not drawn)	522	-23.4% (inactive)	-58.7% (inactive)	182%	-1.82	1.35	1.78	-15% (inactive)	-0.405 (inactive)	-7.4e-05 (inactive)	0.00536 (inactive)	inactive	13.5% (inactive)
Cc1c(/C(O)=C2\C(=O)C(=O)N(CCN(C)C)C2c2cccs2)cnn1-c1ccccc1 (stereo not drawn)	544	1.9% (inactive)	-68.6% (inactive)	127%	1.03	-0.0076	0.683	-5.26% (inactive)	-0.578 (inactive)	-3.3e-05 (inactive)	0.00515 (inactive)	inactive	-16.4% (inactive)
CC(C)Oc1ccc(C(=O)CCN2CCCCC2)cc1	457	6.5% (inactive)	-349% (inactive)	163%	0.309	-0.269	-0.0861	-10.6% (inactive)	-0.258 (inactive)	2.6e-05 (inactive)	0.00524 (inactive)	inactive	139% (active)
CC(=O)c1ccc(O)c(CO)c1	639	-20.9% (inactive)	-32.3% (inactive)	101%	-0.0166	0.525	-0.493	4.37% (inactive)	-0.463 (inactive)	-1.1e-05 (inactive)	0.00706 (inactive)	inactive	-12.4% (inactive)
COc1ccc(C=NCCCN2CCOCC2)cc1	638	-9.5% (inactive)	-363% (inactive)	165%	-1.79	-1.02	1.46	-0.159% (inactive)	-0.486 (inactive)	-8.5e-05 (inactive)	0.00493 (inactive)	inactive	-6.33% (inactive)
CCOC(=O)c1[nH]c2ccc(Br)cc2c1NC(=O)CCN1CCN(C(=O)OCC)CC1	545	-23.3% (inactive)	-94.6% (inactive)	158%	-0.326	-0.22	-0.0275	-7.86% (inactive)	-0.522 (inactive)	-4.7e-05 (inactive)	0.00482 (inactive)	inactive	18.6% (inactive)
CN=C1c2c(-c3ccccc3)c3cc(OC)ccc3n2CCN1C	531	-21.3% (inactive)	-137% (inactive)	145%	0.562	0.295	-0.655	-2.47% (inactive)	-0.118 (active)	-9.2e-06 (inactive)	0.00488 (inactive)	inactive	2.56% (inactive)
COc1ccc(C(=O)N2CCC(N3CCN(c4ccccc4)CC3)CC2)cc1OC	420	-28.9% (inactive)	-222% (inactive)	170%	1.05	-0.675	-0.812	17.7% (inactive)	-0.348 (inactive)	9.9e-06 (inactive)	0.00411 (inactive)	inactive	29.9% (inactive)
N#CC1=C(SCC(=O)c2ccc(Cl)cc2)NC2=C(C(=O)CCC2)C1c1ccco1 (stereo not drawn)	362	-6.1% (inactive)	-118% (inactive)	147%	1.13	-0.168	-0.867	9.42% (inactive)	-0.422 (inactive)	-0.000127 (inactive)	0.00564 (inactive)	active; weak signal in gallbladder and intestine	13.1% (inactive)
Cc1nc(NCCN)c(C#N)c2c1COC(C)(C)C2	666	-1.2% (inactive)	-117% (inactive)	165%	-0.432	-0.111	-0.818	1.75% (inactive)	-0.506 (inactive)	-1.4e-06 (inactive)	0.00551 (inactive)	inactive	1.63% (inactive)
